Measured values reported in ChEMBL document CHEMBL2331224 (J Med Chem, 2013).
Activity calls are given as the source filed them. No cut-off for these calls is given here.

Assays:
Mus musculus [1] = experiment: Toxicity in ICR mouse assessed as weight gain at 30 mg/kg/day, po for 7 days relative to control; type: organism-based; parameters: route oral; details: in vivo, 168 h
Summary of the method: (§1)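 Male ICR mice, 6−7 weeks old, four per cage, grouped by body weight. Oral 30 mg/kg or vehicle (1% ethanol/0.5% CMC in water, 10 mL/kg) once daily for 7 days, body weight recorded daily. After overnight fasting, mice were weighed under ether, and liver was removed and weighed. Serum was analysed on a dry-chemistry analyser for TG, TCHO, ALP, CRE, BUN and other markers. n = 7−23, ANOVA.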

Mus musculus [2] = experiment: Toxicity in ICR mouse assessed as development of hepatomegaly at 30 mg/kg/day, po for 7 days; type: organism-based; parameters: route oral; details: in vivo, 168 h; summary of the method: as §1
Mus musculus [3] = experiment: Toxicity against KKAy mouse assessed as plasma triglyceride level at 10 mg/kg/day, po for 14 days (reference value: 122.4 +/- 11.0 mg/dL); type: organism-based; parameters: route oral; details: in vivo, 336 h
Rattus norvegicus = experiment: Toxicity in Sprague-Dawley rat assessed as change in body weight at 30 mg/kg, po for 28 days; type: organism-based; parameters: dose 30 mg/kg, route oral; details: in vivo, 672 h
Summary of the method: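 Male and female SD rats, four weeks old on arrival, two per cage. Oral 30 mg/kg/day or vehicle (1% ethanol/0.5% CMC in water, 5 mL/kg) for 28 days, body weight recorded daily. After overnight fasting and isoflurane anaesthesia, liver, brain, kidney, spleen and testis were weighed, and serum was collected (2000g, 10 min, 4 °C) for blood chemistry.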

Plasma = experiment: Plasma concentration in ICR mouse at 30 mg/kg, po by HPLC analysis; type: ADME, organism-based; parameters: dose 30 mg/kg, route oral; details: read-out: Cp, in vivo
Summary of the method: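 Six-week-old male ICR mice (n = 6−9) got a single oral 30 mg/kg dose in 1% ethanol/0.5% CMC in water, 10 mL/kg. Plasma was extracted with ethyl acetate and reconstituted in methanol. Reversed-phase HPLC (ODS-3, 40 °C, methanol:33.3 mM ammonium acetate pH 5.0 85:15, UV 280 nm), quantified against an authentic-compound calibration plot.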

[4] = molecular target: T1, Retinoic acid receptor alpha (Homo sapiens) (UniProt P10276); experiment: Transactivation of RARalpha (unknown origin) by luciferase reporter gene assay relative to Am80
T1 sequence (whole entry): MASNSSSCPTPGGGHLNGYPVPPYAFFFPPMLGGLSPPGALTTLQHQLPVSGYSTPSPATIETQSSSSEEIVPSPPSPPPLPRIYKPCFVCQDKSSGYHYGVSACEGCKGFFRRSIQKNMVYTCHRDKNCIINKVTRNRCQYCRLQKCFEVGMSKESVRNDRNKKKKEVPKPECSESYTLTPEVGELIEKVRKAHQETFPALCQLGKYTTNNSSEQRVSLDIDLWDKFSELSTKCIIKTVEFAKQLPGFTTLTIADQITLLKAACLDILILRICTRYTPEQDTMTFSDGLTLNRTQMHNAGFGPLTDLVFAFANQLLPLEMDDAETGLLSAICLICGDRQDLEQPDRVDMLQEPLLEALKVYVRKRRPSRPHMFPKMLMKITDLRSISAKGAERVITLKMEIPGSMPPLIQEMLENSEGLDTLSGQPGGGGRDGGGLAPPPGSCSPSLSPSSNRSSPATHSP

Mus musculus [5] = experiment: Toxicity against KKAy mouse assessed as plasma AST level at 10 mg/kg/day, po for 14 days (reference value: 49.6 +/- 2.3 IU); type: organism-based; parameters: route oral; details: in vivo, 336 h
Mus musculus [6] = experiment: Antidiabetic activity in KKAy mouse assessed as reduction in blood glucose level on day 4 to 12 at 10 mg/kg/day, po for 14 days; type: functional, organism-based
Summary of the method: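 Male KK-A^y mice, housed singly after 6 weeks' acclimation and grouped by blood glucose. Oral 10 mg/kg/day or vehicle (1% ethanol/0.5% CMC in water, 10 mL/kg) for 14 days. Body weight, food and water intake were followed. Fed blood glucose was taken from the tail vein by the glucose oxidase method. n = 4−5, ANOVA.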

[7] = molecular target: Retinoic acid receptor RXR-alpha/oxysterols receptor LXR-alpha (Homo sapiens) (UniProt P19793+Q13133); experiment: Transactivation of LXRalpha/RXRalpha (unknown origin) by luciferase reporter gene assay relative to carba-T0901317; type: protein-complex assay
Summary of the method: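 Heterodimer reporter in COS-1 cells co-transfected with RXRα (0.5 μg), partner receptor (LXRα for line 2, PPARγ for line 3; 0.5 μg), partner response element-luciferase (4.0 μg), and SEAP. Compound (DMSO below 1%) with ~2.0 × 10⁴ cells/well, 18 h, 37 °C; luciferase normalized to SEAP; triplicate, three runs.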

[8] = molecular target: T2, Retinoic acid receptor RXR-alpha (Mus musculus) (UniProt P28700); experiment: Partial agonist activity at mouse RXRalpha expressed in COS1 cells by luciferase reporter gene assay relative to bexarotene; type: cell-based; details: COS-1
T2 sequence (whole entry): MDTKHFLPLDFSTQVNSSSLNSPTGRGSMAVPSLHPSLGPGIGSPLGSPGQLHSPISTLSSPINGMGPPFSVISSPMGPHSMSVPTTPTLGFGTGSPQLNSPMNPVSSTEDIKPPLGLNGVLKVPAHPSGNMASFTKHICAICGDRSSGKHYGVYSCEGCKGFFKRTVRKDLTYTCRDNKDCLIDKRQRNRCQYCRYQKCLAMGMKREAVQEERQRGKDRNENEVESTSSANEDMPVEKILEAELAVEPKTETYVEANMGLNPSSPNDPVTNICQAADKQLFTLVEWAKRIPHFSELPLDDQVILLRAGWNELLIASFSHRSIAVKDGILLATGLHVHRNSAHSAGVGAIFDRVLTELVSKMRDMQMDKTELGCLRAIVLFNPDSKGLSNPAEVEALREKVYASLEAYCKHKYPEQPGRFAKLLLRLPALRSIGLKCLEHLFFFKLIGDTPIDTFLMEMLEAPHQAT

[9] = molecular target: T3, Retinoic acid receptor RXR-beta (Homo sapiens) (UniProt P28702); experiment: Partial agonist activity at RXRbeta (unknown origin) by luciferase reporter gene assay relative to LGD1069
T3 sequence (whole entry): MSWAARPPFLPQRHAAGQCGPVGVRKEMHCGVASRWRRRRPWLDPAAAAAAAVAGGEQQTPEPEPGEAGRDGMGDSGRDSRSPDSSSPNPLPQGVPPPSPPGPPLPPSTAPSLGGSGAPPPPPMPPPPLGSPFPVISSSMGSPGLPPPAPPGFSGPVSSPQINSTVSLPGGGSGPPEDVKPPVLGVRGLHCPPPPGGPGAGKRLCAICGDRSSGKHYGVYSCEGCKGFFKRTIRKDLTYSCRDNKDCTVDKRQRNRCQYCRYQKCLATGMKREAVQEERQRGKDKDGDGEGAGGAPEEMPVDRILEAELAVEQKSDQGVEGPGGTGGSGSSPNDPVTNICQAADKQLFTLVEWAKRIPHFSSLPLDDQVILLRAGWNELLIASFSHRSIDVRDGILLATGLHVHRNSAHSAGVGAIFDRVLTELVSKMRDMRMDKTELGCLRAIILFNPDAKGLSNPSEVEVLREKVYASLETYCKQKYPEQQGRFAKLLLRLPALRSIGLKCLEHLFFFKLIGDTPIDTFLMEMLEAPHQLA

Mus musculus [10] = experiment: Toxicity against KKAy mouse assessed as plasma gammaGTP level at 10 mg/kg/day, po for 14 days (reference value: 5.8 +/- 0.6 IU); type: organism-based; parameters: route oral; details: in vivo, 336 h

- concentration (Plasma): > 6 µM
- Activity [4]: Active
- Activity [7]: Active
- Activity [8]: Active
- Activity [9]: Active
SMILES: Cc1cc2c(cc1-n1c(C(F)(F)F)nc3cc(C(=O)O)ccc31)C(C)(C)CCC2(C)C
- Activity (Mus musculus [1]): Non-toxic
- Activity (Mus musculus [2]): Toxic
- Activity (Mus musculus [3]): 185 mg/dL
- Activity (Rattus norvegicus): Non-toxic
- Activity (Mus musculus [5]): 42.3 IU
- Activity (Mus musculus [6]): Active
- Activity (Mus musculus [10]): 6.3 IU
